# Source: ChEMBL document CHEMBL4130442, “Design, synthesis and structure-activity relationship studies of a focused library of pyrimidine moiety with anti-proliferative and anti-metastasis activities in triple negative breast cancer” (Eur J Med Chem, 2017)
# Calls of active or inactive are those of the source. The rule behind the calls is not given here.
# Legend:
# [1] = target: T1, Platelet-derived growth factor receptor beta (Homo sapiens, UniProt P09619); test: Inhibition of PDGFRbeta in human MDA-MB-231 cells assessed as ULK Ser317 phosphorylation level at 10 uM incubated for 24 hrs by Western blot relative to untreated control; format: cell-based
# Method in brief: (§1)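 Cells were treated 24 h at several concentrations. Pooled adherent and floating cells were lysed in Hepes 50 mM pH 7.4 / 1% Triton X-100 buffer with vanadate, NaF, EDTA, PMSF, aprotinin and leupeptin. Equal protein was run on 10-15% SDS-PAGE and blotted to PVDF. PDGFR-β-AKT-ULK1 pathway phospho-proteins were probed and detected by ECL, with β-actin as loading control.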
# [2] = target: T1, Platelet-derived growth factor receptor beta; test: Inhibition of PDGFRbeta in human MDA-MB-231 cells assessed as PDGFRbeta Tyr740 phosphorylation level at 10 uM incubated for 24 hrs by Western blot relative to untreated control; format: cell-based; method in brief: as §1
# [3] = target: T1, Platelet-derived growth factor receptor beta; test: Inhibition of PDGFRbeta in human MDA-MB-231 cells assessed as mTOR Ser2448 phosphorylation level at 2.5 uM incubated for 24 hrs by Western blot relative to untreated control; format: cell-based; method in brief: as §1
# [4] = target: T1, Platelet-derived growth factor receptor beta; test: Inhibition of PDGFRbeta (unknown origin) using ATP and enzyme substrate by kinase-glo Plus luminescence kinase assay
# MDA-MB-231 [5] = test: Induction of autophagy in human MDA-MB-231 cells assessed as change in p62 protein level at 5 uM incubated for 24 hrs by Western blot method relative to untreated control; format: functional
# Method in brief: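 Cells grown in DMEM with 10% FBS under 5% CO2 and treated 24 h across a range of concentrations. Adherent and floating cells were pooled and lysed in Hepes 50 mM pH 7.4 / 1% Triton X-100 buffer with phosphatase and protease inhibitors, 4 °C for 1 h. Equal protein was run on 10-15% SDS-PAGE, blotted to PVDF, probed with Beclin-1, p62 and LC3 antibodies and detected by ECL.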
# MDA-MB-231 [6] = test: Effect on total ERK1/2 protein level in human MDA-MB-231 cells at 2.5 uM incubated for 24 hrs in presence of PDGFRbeta siRNA by Western blot relative to untreated control; format: cell-based; conditions: mda-mb-231, 24 h
# MDA-MB-231 [7] = test: Effect on total PDGFRbeta protein level in human MDA-MB-231 cells at 2.5 uM incubated for 24 hrs by Western blot relative to untreated control; format: ADME, cell-based; conditions: mda-mb-231, 24 h
# Method in brief: (§2)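 MDA-MB-231 cells were exposed for 24 h. Adherent and floating cells were pooled and lysed for 1 h at 4 °C in 50 mM Hepes pH 7.4 with 1% Triton X-100, orthovanadate, NaF, EDTA, PMSF, aprotinin and leupeptin. After 12,000 rpm clearing, equal protein was run on 10-15% SDS-PAGE and blotted to PVDF. Detection used HRP-ECL, with β-actin as loading control and densitometric quantification.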
# MDA-MB-231 [8] = test: Induction of autophagy in human MDA-MB-231 cells assessed as change in Beclin-1 protein level at 10 uM incubated for 24 hrs by Western blot method relative to untreated control; format: functional; method in brief: as §2
# [9] = target: T1, Platelet-derived growth factor receptor beta; test: Inhibition of PDGFRbeta in human MDA-MB-231 cells assessed as ULK Ser317 phosphorylation level at 2.5 uM incubated for 24 hrs by Western blot relative to untreated control; format: cell-based; method in brief: as §1
# MDA-MB-231 [10] = test: Effect on total PDGFRbeta protein level in human MDA-MB-231 cells at 10 uM incubated for 24 hrs by Western blot relative to untreated control; format: ADME, cell-based; conditions: mda-mb-231, 24 h; method in brief: as §2
# [11] = target: T1, Platelet-derived growth factor receptor beta; test: Inhibition of PDGFRbeta in human MDA-MB-231 cells assessed as Akt Thr305 phosphorylation level at 2.5 uM incubated for 24 hrs by Western blot relative to untreated control; format: cell-based; method in brief: as §1
# MDA-MB-231 [12] = test: Induction of apoptosis in human MDA-MB-231 cells assessed as change in cleaved PARP protein level at 2.5 uM incubated for 24 hrs by Western blot method relative to untreated control; format: functional; method in brief: as §2
# MDA-MB-231 [13] = test: Induction of autophagy in human MDA-MB-231 cells assessed as change in LC3-2 protein level at 10 uM incubated for 24 hrs by Western blot method relative to untreated control; format: functional
# Method in brief: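 MDA-MB-231 cells (ATCC; DMEM, 10% FBS, 5% CO2) were treated 24 h over a concentration series. Adherent and floating cells were pooled and lysed 1 h at 4 °C (50 mM Hepes pH 7.4, 1% Triton X-100, phosphatase/protease inhibitors). Equal protein was run on 10-15% SDS-PAGE, transferred to PVDF, probed for Beclin-1, p62 and LC3 with HRP/ECL detection, and normalised to β-actin.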
# MDA-MB-231 [14] = test: Activation of ERK in human MDA-MB-231 cells assessed as ERK Thr202/Tyr204 phosphorylation level at 2.5 to 10 uM incubated for 24 hrs by immunocytochemistry; format: cell-based
# Method in brief: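 MDA-MB-231 cells (ATCC; DMEM, 10% FBS, 5% CO2) were treated, blocked in PBS with 1.5% goat serum, then given p-ERK antibody (1:200 in PBS with 1% BSA) overnight at 4 °C. TRITC-labelled secondary antibody followed for 1 h at room temperature. Nuclear fluorescence was read by microscopy.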
# [15] = target: T1, Platelet-derived growth factor receptor beta; test: Inhibition of PDGFRbeta in human MDA-MB-231 cells assessed as ULK Ser555 phosphorylation level at 2.5 uM incubated for 24 hrs in presence of control siRNA by Western blot relative to untreated control; format: cell-based
# Method in brief: (§3)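 Cells were transfected with control or PDGFR-β siRNA, then treated with 2.5 μM compound for 24 h. PDGFR-β-AKT-ULK1 pathway phospho-proteins were assessed by western blot: lysis in Hepes pH 7.4 / Triton buffer, 10-15% SDS-PAGE, PVDF, ECL detection, β-actin as loading control.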
# [16] = target: T1, Platelet-derived growth factor receptor beta; test: Inhibition of PDGFRbeta in human MDA-MB-231 cells assessed as ULK Ser555 phosphorylation level at 2.5 uM incubated for 24 hrs in absence of PDGFRbeta siRNA by Western blot relative to untreated control; format: cell-based; method in brief: as §3
# [17] = target: T1, Platelet-derived growth factor receptor beta; test: Inhibition of PDGFRbeta in human MDA-MB-231 cells assessed as C-Raf Ser338 phosphorylation level at 10 uM incubated for 24 hrs in presence of PDGFRbeta siRNA by Western blot relative to untreated control; format: cell-based
# [18] = target: T1, Platelet-derived growth factor receptor beta; test: Inhibition of PDGFRbeta in human MDA-MB-231 cells assessed as Akt Ser473 phosphorylation level at 5 uM incubated for 24 hrs by Western blot relative to untreated control; format: cell-based; method in brief: as §1
# [19] = target: T1, Platelet-derived growth factor receptor beta; test: Inhibition of PDGFRbeta in human MDA-MB-231 cells assessed as C-Raf Ser338 phosphorylation level at 2.5 uM incubated for 24 hrs in presence of PDGFRbeta siRNA by Western blot relative to untreated control; format: cell-based
# MDA-MB-231 [20] = test: Effect on total ULK1 protein level in human MDA-MB-231 cells at 10 uM incubated for 24 hrs by Western blot relative to untreated control; format: ADME, cell-based; conditions: mda-mb-231, 24 h; method in brief: as §2
# [21] = target: T1, Platelet-derived growth factor receptor beta; test: Inhibition of PDGFRbeta in human MDA-MB-231 cells assessed as Akt Thr305 phosphorylation level at 2.5 uM incubated for 24 hrs in presence of PDGFRbeta siRNA by Western blot relative to untreated control; format: cell-based; method in brief: as §3
# [22] = target: T1, Platelet-derived growth factor receptor beta; test: Inhibition of PDGFRbeta in human MDA-MB-231 cells assessed as PDGFRbeta Tyr740 phosphorylation level at 2.5 uM incubated for 24 hrs by Western blot relative to untreated control; format: cell-based; method in brief: as §1
# T1 sequence (P09619 whole entry): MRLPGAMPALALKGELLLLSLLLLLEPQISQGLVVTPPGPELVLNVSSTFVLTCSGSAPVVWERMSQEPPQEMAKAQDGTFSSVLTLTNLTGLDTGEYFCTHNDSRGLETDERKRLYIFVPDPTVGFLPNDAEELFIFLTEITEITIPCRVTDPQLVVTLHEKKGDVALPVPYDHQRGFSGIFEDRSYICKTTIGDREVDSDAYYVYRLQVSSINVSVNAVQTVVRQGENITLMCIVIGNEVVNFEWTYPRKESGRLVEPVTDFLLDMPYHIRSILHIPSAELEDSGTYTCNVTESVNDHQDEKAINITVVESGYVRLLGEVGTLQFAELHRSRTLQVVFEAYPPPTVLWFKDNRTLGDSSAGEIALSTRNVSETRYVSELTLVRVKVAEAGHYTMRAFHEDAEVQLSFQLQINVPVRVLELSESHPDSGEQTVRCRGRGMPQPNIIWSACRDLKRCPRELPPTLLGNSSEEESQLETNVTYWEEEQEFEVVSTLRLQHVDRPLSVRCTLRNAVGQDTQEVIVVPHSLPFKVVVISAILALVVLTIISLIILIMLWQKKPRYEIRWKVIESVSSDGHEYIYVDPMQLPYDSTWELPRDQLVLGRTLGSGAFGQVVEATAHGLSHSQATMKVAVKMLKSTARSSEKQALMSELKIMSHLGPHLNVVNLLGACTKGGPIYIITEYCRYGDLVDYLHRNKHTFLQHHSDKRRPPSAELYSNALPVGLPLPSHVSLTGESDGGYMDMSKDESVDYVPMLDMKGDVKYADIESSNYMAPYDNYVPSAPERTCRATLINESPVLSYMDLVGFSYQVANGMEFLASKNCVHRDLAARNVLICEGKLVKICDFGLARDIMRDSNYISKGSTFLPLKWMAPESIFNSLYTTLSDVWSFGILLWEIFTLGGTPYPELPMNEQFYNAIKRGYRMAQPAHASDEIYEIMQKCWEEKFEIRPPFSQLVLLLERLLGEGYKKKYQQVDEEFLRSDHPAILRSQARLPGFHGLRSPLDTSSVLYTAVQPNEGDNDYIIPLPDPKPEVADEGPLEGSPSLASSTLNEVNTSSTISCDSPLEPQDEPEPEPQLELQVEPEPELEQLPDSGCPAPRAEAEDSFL
compound,measurement,setting,value
COc1cccc(Nc2cc(N3CCN(C(=O)Nc4ccc(C(F)(F)F)cc4)CC3)ncn2)c1,fold change (FC),[1],3.2
same,fold change (FC),[2],0.61
same,fold change (FC),[3],0.74
same,IC50,[4],7.8 µM
same,fold change (FC),MDA-MB-231 [5],0.43
same,fold change (FC),MDA-MB-231 [6],1.08
same,fold change (FC),MDA-MB-231 [7],1.8
same,fold change (FC),MDA-MB-231 [8],3.2
same,fold change (FC),[9],1.5
same,fold change (FC),MDA-MB-231 [10],0.55
same,fold change (FC),[11],0.95
same,fold change (FC),MDA-MB-231 [12],0.89
same,fold change (FC),MDA-MB-231 [13],2.7
same,Activity,MDA-MB-231 [14],Active
same,fold change (FC),[15],3.21
same,fold change (FC),[16],3.67
same,fold change (FC),[17],0.66
same,fold change (FC),[18],0.23
same,fold change (FC),[19],0.85
same,fold change (FC),MDA-MB-231 [20],0.99
same,fold change (FC),[21],0.04
same,fold change (FC),[22],1.2
